Source: PubChem BioAssay
MrgX1 PAM = allosterically activates human MrgX1 receptor signaling; Q96LB2; MrgX1-HEK293, Fluo-4 calcium flux, FDSS; stronger effect = higher value; B-score at 10 µM; 0.63% of 310,000 active;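 active means plate-corrected calcium response at least 3 library SD above typical, normal starting fluorescence, not activating the receptor alone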;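 further: compound read alongside a low EC10 to EC30 dose of BAM8-22 agonist; peak minus trough fluorescence over baseline measured at the second addition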
Target sequence (Q96LB2 whole entry, looked up): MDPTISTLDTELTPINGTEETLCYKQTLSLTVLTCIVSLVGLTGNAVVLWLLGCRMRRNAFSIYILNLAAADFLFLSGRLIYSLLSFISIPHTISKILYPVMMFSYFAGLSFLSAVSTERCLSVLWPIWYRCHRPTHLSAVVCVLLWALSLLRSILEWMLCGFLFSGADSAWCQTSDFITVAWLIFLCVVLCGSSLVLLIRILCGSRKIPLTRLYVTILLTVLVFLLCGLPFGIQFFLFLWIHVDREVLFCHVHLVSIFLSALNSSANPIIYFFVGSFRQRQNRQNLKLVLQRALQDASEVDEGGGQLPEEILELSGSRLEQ
MrgX1 agonist = agonists of human MrgX1 receptor | B-score at 10 µM | MrgX1-HEK293 cells, Fluo-4 calcium fluorescence, agonist mode; stronger effect = higher value | AID 588627 | 0.44% of 310,000 active;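 active means calcium response B-score plate-corrected fluorescence ratio at least 3 library SD, with starting fluorescence B-score inside 5 SD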
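System: HEK293 cells stably expressing human MrgX1 receptor; Dosing: test compound in the initial addition of three; Schedule: overnight plating, then 30 min 37 °C plus 30 min room-temperature dye loading; Detection: kinetic calcium dye fluorescence, Fluo-4 NW; Controls: per-plate positive and negative controls for Z′ factor.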
MrgX1 antag = antagonists of human MrgX1 receptor. Q96LB2. MRGX1-HEK293 calcium flux, Fluo-4, BAM8-22 antagonism; stronger effect = lower value. B-score at 10 µM. 1.3% of 310,000 active. AID 588676;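 active means calcium-response B-score plate-corrected more than 3 library SD below zero, starting fluorescence within 5 deviations, no agonist response on first addition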;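 further: peak minus trough fluorescence over baseline after final BAM8-22 challenge near maximal dose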
RGS4 block = inhibitors of human RGS4. P49798. HEK293 M3R/RGS4 inducible, Fluo-4 calcium flux; stronger effect = higher value; triggered by carbachol at its EC20. B-score at 10 µM. 0.45% of 310,000 active. AID 463165;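 active means B-score, a plate-corrected calcium signal, over three deviations above library mean, with baseline fluorescence within five deviations of library mean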;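 further: RGS4 expression induced by doxycycline in cells with stable M3 receptor; B-score is computed from the integrated fluorescence ratio over baseline after carbachol; higher B-score means a larger calcium signal and so more RGS4 inhibition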
Target sequence (P49798 whole entry, looked up): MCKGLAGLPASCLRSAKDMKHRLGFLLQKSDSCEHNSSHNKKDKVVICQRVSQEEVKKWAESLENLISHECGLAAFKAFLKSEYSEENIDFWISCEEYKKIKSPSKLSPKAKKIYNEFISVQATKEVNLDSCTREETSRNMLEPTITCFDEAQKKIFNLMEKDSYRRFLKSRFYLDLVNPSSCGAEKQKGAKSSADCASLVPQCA
RGS4 pot = RGS4 potentiation or activation; 0.92% of 310,000 active; B-score at 10 µM; AID 463111; HEK293 M3R/inducible RGS4, carbachol calcium flux Fluo4; stronger effect = lower value;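 active means B-score of the integrated calcium signal more than 4 SD below the library mean, with starting fluorescence not abnormally high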;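 further: negative B-score means reduced calcium response which marks RGS4 activation or potentiation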
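System – HEK293 FlpIn-TREx cells, stable M3R, doxycycline-inducible RGS4 · Reagent – ECmax carbachol challenge · Times – compound preincubation 20 min at room temperature before agonist · Technique – Fluo4 fluorescence kinetic imaging of calcium · Measure – B score of integrated Fluo4 ratio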
MrgX1 ag reconf = confirmation of human MrgX1 receptor agonists; shares compounds with MrgX1 agonist; MrgX1-HEK293, Fluo-4 calcium fluorescence, FDSS; activation, % at 10 µM; 78% of 600 active; AID 602412;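 active means calcium signal rise, corrected for plate position, at least 3 library SD high, with starting brightness within 5 such deviations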
HEK293 Ca flux = activity in parental HEK293 cells lacking MrgX1. shares compounds with MrgX1 antag. Fluo-4 calcium fluorescence, FDSS. fluorescence ratio F(max-min)/F0 at 10 µM. 2% of 4,000 active;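 active means duplicate-averaged calcium fluorescence ratio at least three times the standard deviation of buffer wells, a nonspecific response in parental cells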
HEK293 Ca counter = counter-screen for MrgX1 allosteric activators: effect in parental HEK293 cells | fluorescence ratio F(max-min)/F0 at 10 µM | parental HEK293 calcium flux, Fluo-4 fluorescence ratio; stronger effect = higher value | 0.4% of 4,000 active | shares compounds with MrgX1 antag;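 active means calcium fluorescence ratio, averaged over duplicates, at least 3 SD of the buffer-well ratio, meaning a nonspecific response in receptor-free cells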;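 further: untransfected parental HEK293 lacking MrgX1 used as counterscreen for MrgX1 allosteric activators; fluorescence change taken during the second addition on a kinetic imager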
HEK293 Ca cntr2 = activity in parental HEK293 cells lacking MrgX1 receptor; fluorescence ratio F(max-min)/F0 at 10 µM; shares compounds with MrgX1 antag; Fluo-4 calcium fluorescence (FDSS); stronger effect = higher value; 8.7% of 4,000 active;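 active means calcium fluorescence ratio at least three times the spread of buffer wells, meaning a non-specific response in parental cells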
A number is an active result; – = inactive; · = no result shown. A selection: hits, their analogues and other compounds. The true share with any hit is near 3.5%.

SMILES	MrgX1 PAM	MrgX1 agonist	MrgX1 antag	RGS4 block	RGS4 pot	MrgX1 ag reconf	HEK293 Ca flux	HEK293 Ca counter	HEK293 Ca cntr2
COC(=O)c1cccc(-c2ccc(C(c3c(C)[nH][nH]c3=O)c3c(C)[nH][nH]c3=O)o2)c1	–	43	–	–	–	192%	–	–	46
O=C(O)C1C(C(=O)Nc2ccc(Cl)cc2)C2C=CC1C21CC1 (stereo not drawn)	–	32.1	–	–	–	–	–	–	–
Cc1onc(-c2ccccc2)c1C(=O)NC(=S)NNC(=O)c1ccc(O)cc1O	–	–	–	–	–	·	·	·	·
CC(=Nc1ccccc1)c1sc2ccccc2c1O	–	61	–	–	–	376%	–	–	100
Cc1ccc(Cl)c(OCC(=O)Nc2cccnc2)c1	–	–	–	–	–	·	·	·	·
COC(=O)c1c(NC(=O)CN2C(=O)NC3(CCc4ccccc4C3)C2=O)sc2c1CCCCC2 (stereo not drawn)	–	29	–	–	–	225%	–	–	75
COc1ccccc1Oc1ccnc2cc(Cl)ccc12	–	30	–	–	–	103%	–	–	–
CCN(CC)c1ncnc2c1[nH]c1ccccc12	–	28	–	–	–	125%	–	–	–
COc1cccc(Nc2nc3ccccc3n3nnnc23)c1	–	31.5	–	–	–	124.8%	–	–	–
CC(C)(C)c1ccc(S(=O)(=O)/N=C2\C=C(NS(=O)(=O)c3ccccc3)C(=O)c3ccccc32)cc1	–	27	–	–	–	80%	–	–	57
CCc1ccc(-c2csc3ncn(Cc4ccc(C(=O)O)cc4)c(=O)c23)cc1	–	31	–	–	–	149%	–	–	–
COc1ccccc1CN=Cc1[nH]c2ccc(Br)c(Cl)c2c1O	–	–	–	–	–	·	·	·	·
OCCNCC(O)CN1c2ccccc2Sc2ccccc21 (stereo not drawn)	–	–	–	–	–	·	·	·	·
Cc1[nH]n(-c2ccccc2)c(=O)c1C(=O)c1ccc(Cl)cc1	–	37	–	–	–	116%	–	–	–
O=C(NC(=S)NNC(=O)c1ccccc1O)c1cccs1	–	132	–	–	–	358%	–	–	71
CCCCNc1cc(C)nc(NCc2ccccc2)n1	–	29	–	–	–	241%	–	–	–
O=c1cc(CN2CCOCC2)c2cc(Cl)ccc2o1	–	–	–	–	–	·	·	·	·
O=C(CCN1CCC(c2ccccc2)C1)c1ccc2c(c1)OCCO2 (stereo not drawn)	–	36	–	–	–	–	–	–	–
COc1ccc2[nH]c(=O)c(CN(C(=O)C(C)C)c3ccccc3OC)cc2c1	–	–	–	–	–	·	·	·	·
COc1ccc(-c2csc(NC(=O)CS(=O)(=O)c3ccc(F)cc3)n2)cc1OC	–	55	–	–	–	–	–	–	–
CCOc1cccc(-c2c(C(=O)N/N=C(\C)c3ccncc3)nnn2-c2nonc2N)c1	–	–	–	–	–	·	·	·	·
CC(C)(C)c1ccc(OCc2ccc(C(=O)Nc3cccnc3)o2)cc1	–	–	–	–	–	·	·	·	·
CC(C)c1[nH]nc2c1C(c1ccco1)C(C#N)=C(N)O2 (stereo not drawn)	–	27	–	–	–	–	–	–	–
Cc1ccccc1C(=O)NNC(=S)NC(=O)c1ccccc1	–	159	–	–	–	756%	–	–	146
O=C(NNC(=S)NC(=O)c1ccc(Br)cc1)c1cccc([N+](=O)[O-])c1	–	–	–	–	–	·	·	·	·
SMILES	MrgX1 PAM	MrgX1 agonist	MrgX1 antag	RGS4 block	RGS4 pot	MrgX1 ag reconf	HEK293 Ca flux	HEK293 Ca counter	HEK293 Ca cntr2
CC1CCc2sc(NC(=O)C3CC(Cl)=CCC3C(=O)O)c(C#N)c2C1 (stereo not drawn)	–	28	–	–	–	–	–	–	–
Cc1cc(=O)[nH]c(SCC(=O)Nc2ccc(Br)cc2)c1C#N	–	72	–	–	–	375%	–	–	84
NCCCC[C@@H](C(=O)N1CCNCC1)n1cc([C@@H](N)CO)nn1	–	–	–	–	–	·	·	·	·
Cc1cc(Nc2cc(Cl)cc(Cl)c2)nc(N)n1	–	40	–	–	–	243%	–	–	–
CCC(C)Sc1cc(-c2nc3ccc(C)cn3c2NCc2ccccc2)ccc1OC (stereo not drawn)	–	–	–	–	–	·	·	·	·
COc1cccc(NC(=O)Cn2c(=O)n(CCC(=O)NC3CCN(Cc4ccccc4)CC3)c(=O)c3ccccc32)c1	–	–	–	–	–	·	·	·	·
COc1ccccc1Cn1c(=O)oc2ccc(C)cc21	–	–	–	–	–	·	·	·	·
CC(=O)Nc1cccc(OC(=O)c2ccoc2C)c1	–	33	–	–	–	128%	–	–	46
COc1ccc(OCC(=O)NNC(=S)NC(=O)c2ccc([N+](=O)[O-])cc2)cc1	–	–	–	–	–	·	·	·	·
O=C(NC(=S)NNC(=O)c1ccccc1O)c1ccccc1	–	93	–	–	–	478%	–	–	86
Cc1[nH][nH]c(=O)c1C(c1ccc(-c2ccc(F)cc2)o1)c1c(C)[nH][nH]c1=O	–	40	–	–	–	216%	–	–	46
COc1ccccc1N1CCN(C2CCCCC2NS(=O)(=O)c2ccc(Cl)cc2)CC1 (stereo not drawn)	–	48	–	–	–	241%	–	–	–
O=C(Nc1cccc(Cl)c1)Nc1ccccc1-n1ccnc1	–	–	–	–	–	·	·	·	·
Cc1cccc(Oc2ncnc(N)c2[N+](=O)[O-])c1C	–	–	–	–	–	·	·	·	·
CCN(CC)c1ccc(/C=C(\C#N)C(N)=S)cc1	–	–	–	–	–	·	·	·	·
CC(N)(C(=O)O)c1cccc(OCc2cccc(Cl)c2)c1 (stereo not drawn)	–	–	–	–	–	·	·	·	·
c1ccc2c(c1)nc(Nc1ccc3c(c1)OCO3)c1nnnn12	–	29.9	–	–	–	207.4%	–	–	–
Cc1ccc(CNc2ccc3c(c2)ncn3C(C)C)cc1	–	33	–	–	–	352%	–	–	80
CCC1CCCCN1CCCNC(=O)CN1C(=O)COc2ccccc21 (stereo not drawn)	–	–	–	–	–	·	·	·	·
